Data: ChEMBL document CHEMBL1124772, “Synthesis and anticonvulsant activity of 1-phenylcyclohexylamine analogues” (J Med Chem, 1990)
pKi: −log10 of the molar value.

Assays:
[1] = system: Mus musculus; assay: Evaluated for anticonvulsant activity (ED50) by maximal electroshock (MES) seizure test in mouse by intraperitoneal administration.; assay type: functional
Method in brief: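 Protection means no tonic-extensor component. Five to 10 doses, eight mice per dose; ED50 with 95% confidence limits by log-probit analysis. Compounds given as HCl salts, one as a methiodide.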

[2] = system: Mus musculus; assay: Evaluated for anticonvulsant activity (TD50) by motor toxicity assay in mouse by intraperitoneal administration.; assay type: functional; conditions: ip
Method in brief: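 Male Swiss mice (25–30 g), ip in 0.9% NaCl carrier. Five to 10 doses, eight mice per dose; TD50 with 95% confidence limits by log-probit analysis. Compounds given as HCl salts, one as a methiodide.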

[3] = biological target: Glutamate NMDA receptor; assay: Evaluated in vitro binding affinity against PCP receptor using [3H]TCP as radioligand in rat brain membranes; assay type: cell membranes
[4] = organism: Mus musculus; assay: TI value is the ratio between TD50 and ED50; assay type: functional
Method in brief: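 Ratio TD50/MES ED50. Both values from ip dosing in male Swiss mice (25–30 g), 0.9% NaCl carrier. Five to 10 doses, eight mice per dose; each value by log-probit analysis.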

[5] = system: Mus musculus; assay: Evaluated for anticonvulsant activity (TD50) by motor toxicity assay in mouse by intraperitoneal administration; range is 40.6-54.8; assay type: functional; conditions: ip

Row | SMILES | MES ED50 [1] [mg/kg] | TD50 [2] [mg/kg] | pKi [3] | TI [4] | TD50 [5] [mg/kg]
1 | COc1ccccc1C1(N)CCCCC1.Cl | 11.11 | 31.6 | 6.07 | 2.84 | 
2 | Cc1cccc(C2(N)CCCCC2)c1.Cl | 19.11 | 26.2 | 6.23 | 1.37 | 
3 | Cl.NC1(c2ccc(F)cc2)CCCCC1 | 26.18 | 23.4 | 6.03 | 0.9 | 
4 | CSc1cccc(C2(N)CCCCC2)c1.Cl | 32.88 | 63.7 | 5.62 | 1.94 | 
5 | CCCCC1(N)CCCCC1.Cl | >40.6 |  |  |  | 40.6
6 | CSc1ccccc1C1(N)CCCCC1.Cl | 26.18 | 29.3 | 6.09 | 1.12 | 
7 | Cl.NC1(c2cccc(C(F)(F)F)c2)CCCCC1 | 24.31 | 16 | 5.08 | 0.66 | 
8 | Cc1ccccc1C1(N)CCCCC1.Cl | 4.93 | 7.19 | 5.11 | 1.46 | 
9 | Cl.NC1(c2ccccc2)CCCCCC1 | 19.73 | 43 | 5.59 | 2.18 | 
10 | Cc1ccc(C2(N)CCCCC2)cc1.Cl | >74 | > 74 | 5.14 |  | 
11 | Cl.NC1(c2ccccc2C(F)(F)F)CCCCC1 | 30.36 | 39.2 | 4.91 | 1.29 | 
12 | Cl.NC1(c2ccccc2F)CCCCC1 | 22.93 | 61.2 | 4.97 | 2.67 | 
13 | Cl.NC1(c2ccccc2)CCCC1 | 18.52 | 64.6 | 4.98 | 3.49 | 
14 | Cl.NC1(c2cccs2)CCCCC1 | 10.5 | 4.99 | 6.84 | 0.47 | 
15 | Cl.NC1(c2cccc(F)c2)CCCCC1 | 9.36 | 20.2 | 6.17 | 2.15 | 
16 | C[C@H]1CC[C@](N)(c2ccccc2)CC1.Cl | 13.53 | 46.6 | 5.96 | 3.44 | 
17 | Cl.NC1(c2cccc(OCc3ccccc3)c2)CCCCC1 | 29.41 | 67 | 4.97 | 2.28 | 
18 | c1ccc(C2(N3CCCCC3)CCCCC2)cc1 [PHENCYCLIDINE] | 3.1 | 2.9 | 7.22 | 0.93 | 
19 | C[C@@H]1CCC[C@@](N)(c2ccccc2)C1.Cl | 8.04 | 15.9 | 5.10 | 1.98 | 
20 | CN(C)C1(c2ccccc2)CCCCC1.Cl | 4.86 | 11.3 | 6.14 | 2.32 | 

Row | SMILES | MES ED50 [1] [mg/kg] | TD50 [2] [mg/kg] | pKi [3] | TI [4] | TD50 [5] [mg/kg]
21 | C[N+](C)(C)C1(c2ccccc2)CCCCC1.[I-] | >64 | > 64 | 4.84 |  | 
22 | C[C@@H]1CCCC[C@]1(N)c1ccccc1.Cl (racemic) | 16.87 | 34.6 | 5.80 | 2.05 | 
23 | Cl.NC1(c2c(F)c(F)c(F)c(F)c2F)CCCCC1 | 33.81 | 37.9 | 5.00 | 1.21 | 
24 | Cl.NC1(c2cccc(O)c2)CCCCC1 | 35.25 | 42.7 | 6.65 | 1.21 | 
25 | CSc1ccc(C2(N)CCCCC2)cc1.Cl | 40.8 | 77.1 | 4.37 | 1.89 | 
26 | C[C@H]1CCC[C@](N)(c2ccccc2)C1.Cl | 26.38 | 54.8 | 6.30 |  | 
27 | C[C@H]1CC[C@@](N)(c2ccccc2)CC1.Cl | 33.75 | 69.3 | 5.08 | 2.05 | 
28 | Cl.NC1(c2cc3ccccc3c3ccccc23)CCCCC1 | 16.02 | 20.6 | 4.56 | 1.28 | 
29 | CCC(N)(CC)c1ccccc1.Cl | 31.23 | 42.1 | 5.22 | 1.35 | 
30 | C[C@H]1CCCC[C@]1(N)c1ccccc1.Cl (racemic) | 8.01 | 5.92 | 5.70 | 0.74 | 
31 | C[C@@H]1CCC[C@](N)(c2ccccc2)C1.Cl | 20.86 | 56.1 | 5.92 | 2.69 | 
32 | CNC1(c2ccccc2)CCCCC1.Cl | 4.62 | 1.56 | 6.46 | 0.34 | 
33 | Cl.NC1(c2ccc(-c3ccccc3)cc2)CCCCC1 | 18.81 | 26.7 | 4.07 | 1.42 | 
34 | COc1cccc(C2(N)CCCCC2)c1.Cl | 14.78 | 21.4 | 6.25 | 1.45 | 
35 | Cl.NC1(Cc2ccccc2)CCCCC1 | 34.52 | 67.2 | 4.80 | 1.95 | 
36 | Cl.NC1(c2ccc3ccccc3c2)CCCCC1 | 16.91 | 30.9 | 4.47 | 1.82 | 
37 | C[C@H]1CCC[C@@](N)(c2ccccc2)C1.Cl | 8.01 | 24.3 | 5.79 | 3.04 | 
38 | Cl.NC1(c2ccccc2)CCCCC1 | 7.04 | 16.3 | 6.28 | 2.31 | 
39 | COc1ccc(C2(N)CCCCC2)cc1.Cl | 32.67 | 77.9 | 3.92 | 2.39 | 
40 | Cl.NCC1(c2ccccc2)CCCCC1 | 27.7 | 51.9 | 5.29 | 1.87 | 
